Results: ChEMBL document CHEMBL4219134, “Xanthone derivatives as phosphoglycerate mutase 1 inhibitors: Design, synthesis, and biological evaluation” (Bioorg Med Chem, 2018)

What was measured:
[1] = target: T1, Phosphoglycerate mutase 1 (Homo sapiens, UniProt P18669); assay: Inhibition of recombinant PGAM1 (unknown origin) at 20 uM using 3-PG as substrate preincubated for 2 mins followed by substrate addition relative to control
Procedure, shortened: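 Same coupled PGAM1 assay: recombinant enzyme preincubated 2 min at room temperature with compound in 50 mM Tris pH 8.0. Enolase/PK/LDH mix with ADP, MgCl2, KCl and NADH added, then 3PG (200 mM stock) to start. OD340 decrease measured; inhibition ratio recorded at 20 µM.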
Target sequence in this assay (P18669 2-254 limits assumed): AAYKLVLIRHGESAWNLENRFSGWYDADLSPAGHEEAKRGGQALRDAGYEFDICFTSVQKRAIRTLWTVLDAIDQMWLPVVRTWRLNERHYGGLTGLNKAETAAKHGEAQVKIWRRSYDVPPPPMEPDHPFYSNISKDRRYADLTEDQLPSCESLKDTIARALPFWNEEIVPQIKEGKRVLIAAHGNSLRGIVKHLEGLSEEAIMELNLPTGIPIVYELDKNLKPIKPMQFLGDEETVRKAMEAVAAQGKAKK

[2] = target: T1, Phosphoglycerate mutase 1; assay: Inhibition of recombinant PGAM1 (unknown origin) using 3-PG as substrate preincubated for 2 mins followed by substrate addition
Procedure, shortened: (§1)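 Recombinant PGAM1 plus compound (DMSO) in 50 mM Tris pH 8.0, preincubated 2 min at room temperature. Started with 3PG (200 mM stock); NADH oxidation read as OD340 decrease. IC50 from triplicates, mean ± sd.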
Target sequence in this assay (P18669 whole entry): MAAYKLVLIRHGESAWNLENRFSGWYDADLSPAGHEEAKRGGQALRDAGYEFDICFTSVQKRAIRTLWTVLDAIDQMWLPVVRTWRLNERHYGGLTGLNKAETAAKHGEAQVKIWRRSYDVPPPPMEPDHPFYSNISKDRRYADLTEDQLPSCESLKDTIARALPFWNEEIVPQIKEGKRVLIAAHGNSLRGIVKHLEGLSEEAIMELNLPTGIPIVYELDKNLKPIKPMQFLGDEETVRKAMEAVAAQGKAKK

[3] = tested on: MCF7; assay: Antiproliferative activity against human MCF7 cells after 72 hrs by MTT assay; assay type: functional, cell-based; settings: MCF7, 72 h
Procedure, shortened: (§2)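 MTT assay: 2 × 10^3 cells per well, cultured 24 h at 37 °C. Compound then added for 72 h at 37 °C, followed by 0.5 mg mL-1 MTT for 4 h. Formazan dissolved in DMSO and absorbance read at 570 nm. IC50 from triplicate experiments, mean ± sd.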

[4] = species: Homo sapiens; assay: Inhibition of enolase (unknown origin) at 5 uM using 2-PG relative to control
Procedure, shortened: (§3)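 PGAM1 omitted to test the downstream coupling enzymes. Compound (0.5 mM stock) preincubated 2 min at room temperature in 50 mM Tris pH 8.0. OD340 decrease read; inhibition ratio at 5 µM.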

[5] = tested on: PANC-1; assay: Antiproliferative activity against human PANC1 cells after 72 hrs by MTT assay; assay type: functional, cell-based; settings: PANC-1, 72 h; procedure, shortened: as §2
[6] = tested on: NCI-H1299; assay: Antiproliferative activity against human H1299 cells after 72 hrs by MTT assay; assay type: functional, cell-based; settings: NCI-H1299, 72 h; procedure, shortened: as §2
[7] = target: L-lactate dehydrogenase (Homo sapiens) (UniProt V9HWB9); assay: Inhibition of LDH (unknown origin) at 5 uM using 2-PG relative to control; procedure, shortened: as §3
[8] = species: Homo sapiens; assay: Inhibition of pyruvate kinase (unknown origin) at 5 uM using 2-PG relative to control; procedure, shortened: as §3
[9] = tested on: NCI-H1299; assay: Potency index, ratio of PGMI-004A IC50 to test compound IC50 for antiproliferative activity against human H1299 cells; assay type: functional
[10] = tested on: PANC-1; assay: Antiproliferative activity against human PANC1 cells at 200 uM after 72 hrs by MTT assay relative to control; assay type: functional; settings: PANC-1, 72 h
Procedure, shortened: (§4)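 MTT format: 2 × 10^3 cells per well, seeded 24 h, then compound for 72 h at 37 °C. 0.5 mg mL-1 MTT for 4 h, DMSO solubilization, A570. Inhibition ratio recorded at the top tested concentration: 40 µM for H1299, 200 µM for PANC-1.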

[11] = target: T1, Phosphoglycerate mutase 1; assay: Inhibition of PGAM1 (unknown origin); procedure, shortened: as §1
Target sequence in this assay (P18669 whole entry): as above

[12] = target: T1, Phosphoglycerate mutase 1; assay: Inhibition of PGAM1 in human MDA-MB-231 cells using 3-PGA as substrate after 2 hrs in by UV-vis spectrophotometric method; assay type: cell-based
Target sequence in this assay (P18669 whole entry): as above

[13] = tested on: NCI-H1299; assay: Antiproliferative activity against human H1299 cells at 40 uM after 72 hrs by MTT assay relative to control; assay type: functional; settings: NCI-H1299, 72 h; procedure, shortened: as §4
[14] = target: T1, Phosphoglycerate mutase 1; assay: Binding affinity to PGAM1 (unknown origin) assessed as change in melting temperature by SYPRO Orange-dye based fluorescence thermal shift assay
Procedure, shortened: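 PGAM1 protein at 200 µg/ml with compound at 12.5 to 50 µM in 20 mM Tris-HCl, 100 mM NaCl, pH 7.4. Melting monitored by SYPRO orange fluorescence at 610 nm; Tm shift recorded.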
Target sequence in this assay (P18669 2-254 limits assumed): as the sequence (P18669 2-254 limits assumed) above

SMILES | inhibition [1] [%] | IC50 [2] [µM] | IC50 [3] [µM] | inhibition [4] [%] | IC50 [5] [µM] | IC50 [6] [µM] | inhibition [7] [%] | inhibition [8] [%] | further results
COc1c(NS(=O)(=O)c2ccc(Cl)cc2)cc2oc3cccc(OC)c3c(=O)c2c1O | < 10 | > 20 |  |  |  |  |  |  | 
COc1c(NS(=O)(=O)c2ccc(C(C)(C)C)cc2)cc2oc3cccc(OC)c3c(=O)c2c1O | < 10 | > 20 |  |  |  |  |  |  | 
O=c1c2c(O)cccc2oc2cc(NS(=O)(=O)Cc3ccccc3)c(O)c(O)c12 |  | 1.9 | > 200 | 12 | > 200 | 62.9 | 12 | 12 | 
COc1c(NS(=O)(=O)c2ccccc2)cc2oc3cccc(OC)c3c(=O)c2c1O | < 10 | > 20 |  |  |  |  |  |  | 
COc1c(NS(=O)(=O)c2ccc(C)cc2)cc2oc3cccc(OC)c3c(=O)c2c1O | < 10 | > 20 |  |  |  |  |  |  | 
COc1c(NS(=O)(=O)c2cccc3ccccc23)cc2oc3cccc(OC)c3c(=O)c2c1O | < 10 | > 20 |  |  |  |  |  |  | 
O=c1c2c(O)cccc2oc2cc(NS(=O)(=O)c3ccc4ccccc4c3)c(O)c(O)c12 |  | 1.6 | 43.3 | 9 | > 200 | 22.6 | 9 | 9 | 
COc1c(NS(=O)(=O)c2ccc(N3CCCCC3)cc2)cc2oc3cccc(OC)c3c(=O)c2c1O | < 10 | > 20 |  |  |  |  |  |  | 
COc1c(NS(=O)(=O)c2ccc(-c3ccccc3)cc2)cc2oc3cccc(OC)c3c(=O)c2c1O | < 10 | > 20 |  |  |  |  |  |  | 
O=c1c2c(O)cccc2oc2cc(NS(=O)(=O)c3ccc(F)cc3)c(O)c(O)c12 |  | 5.5 | 20.8 | 1 | > 200 | 21.9 | 1 | 1 | 
COc1c(NS(=O)(=O)c2ccc(C3CCCCC3)cc2)cc2oc3cccc(OC)c3c(=O)c2c1O | < 10 | > 20 |  |  |  |  |  |  | 
O=c1c2c(O)cccc2oc2cc(NS(=O)(=O)c3ccc(N4CCCC4)cc3)c(O)c(O)c12 |  | 2.7 | > 200 | 4 | 137 | 5 | 4 | 4 | Ratio IC50 [9]: 5
COc1c(NS(=O)(=O)c2ccc3ccccc3c2)cc2oc3cccc(OC)c3c(=O)c2c1O | < 10 | > 20 |  |  |  |  |  |  | 
O=c1c2c(O)cccc2oc2cc(NS(=O)(=O)c3ccccc3)c(O)c(O)c12 |  | 2.8 | 113 | 6 | > 200 | 59 | 6 | 6 | inhibition at 200 µM [10]: < 50%
COc1c(NS(=O)(=O)c2ccc(Br)cc2)cc2oc3cccc(OC)c3c(=O)c2c1O | < 10 | > 20 |  |  |  |  |  |  | 
COc1c(NS(=O)(=O)c2ccc(N3CCCC3)cc2)cc2oc3cccc(OC)c3c(=O)c2c1O | < 10 | > 20 |  |  |  |  |  |  | 
Cc1ccc(S(=O)(=O)Nc2cc3oc4cccc(O)c4c(=O)c3c(O)c2O)cc1 |  | 7.2 | 44.9 | 2 | 20.7 | 13.2 | 2 | 2 | 
O=C1c2ccccc2C(=O)c2c1cc(S(=O)(=O)O)c(O)c2O [ALIZARIN RED] |  |  |  |  |  |  |  |  | IC50 [11]: 2.3 µM
COc1c(NS(=O)(=O)c2ccc(F)cc2)cc2oc3cccc(OC)c3c(=O)c2c1O | < 10 | > 20 |  |  |  |  |  |  | 
N#Cc1ccc(S(=O)(=O)Nc2cc3oc4cccc(O)c4c(=O)c3c(O)c2O)cc1 |  | 4.2 | 40.1 | 10 | > 200 | > 40 | 10 | 10 | 

SMILES | inhibition [1] [%] | IC50 [2] [µM] | IC50 [3] [µM] | inhibition [4] [%] | IC50 [5] [µM] | IC50 [6] [µM] | inhibition [7] [%] | inhibition [8] [%] | further results
C#CCCCC(=O)OC(C)(C)[C@H]1CC[C@]2(CO2)[C@@H](OC(=O)N[C@@H](Cc2c[nH]c3ccccc23)C(=O)OCc2ccccc2)C1 |  |  |  |  |  |  |  |  | IC50 [12]: 33 µM
N#Cc1cccc(S(=O)(=O)Nc2cc3oc4cccc(O)c4c(=O)c3c(O)c2O)c1 |  | 2.1 | 18.4 | 13 | > 200 | 53 | 13 | 13 | 
COc1c(NS(=O)(=O)c2cc(C(F)(F)F)ccc2C(F)(F)F)cc2oc3cccc(OC)c3c(=O)c2c1O | < 10 | > 20 |  |  |  |  |  |  | 
O=c1c2c(O)cccc2oc2cc(NS(=O)(=O)c3ccc(Br)cc3)c(O)c(O)c12 |  | 2.9 | 6.8 | 6 | > 200 | > 40 | 6 | 6 | inhibition at 40 µM [13]: < 50%
CC(C)(C)c1ccc(S(=O)(=O)Nc2cc3oc4cccc(O)c4c(=O)c3c(O)c2O)cc1 |  | 2.6 | 13.4 | 1 | > 200 | 10.7 | 1 | 1 | 
O=c1c2c(O)cccc2oc2cc(NS(=O)(=O)c3ccc(N4CCCCC4)cc3)c(O)c(O)c12 |  | 1 | 47.6 | 5 | > 200 | 8.1 | 5 | 5 | 
O=c1c2c(O)cccc2oc2cc(NS(=O)(=O)c3cccc(OC(F)(F)F)c3)c(O)c(O)c12 |  | 5.8 | 20.5 | 12 | 116 | 13.9 | 12 | 12 | 
O=c1c2c(O)cccc2oc2cc(NS(=O)(=O)c3ccc(Cl)cc3)c(O)c(O)c12 |  | 3.6 | 15.5 | 15 | 91.4 | 10.2 | 15 | 15 | 
COc1c(NS(=O)(=O)c2ccc(C#N)cc2)cc2oc3cccc(OC)c3c(=O)c2c1O | < 10 | > 20 |  |  |  |  |  |  | 
O=c1c2c(O)cccc2oc2cc(NS(=O)(=O)c3cccc4ccccc34)c(O)c(O)c12 |  | 1.7 | 27.3 | 7 | 101 | 23.2 | 7 | 7 | 
O=c1c2c(O)cccc2oc2cc(NS(=O)(=O)c3ccc(C4CCCCC4)cc3)c(O)c(O)c12 |  | 0.5 | 26.6 | 9 | 35.3 | 10.7 | 9 | 9 | Activity [14]: Dose-dependent effect
O=c1c2c(O)cccc2oc2cc(NS(=O)(=O)c3ccc(C(F)(F)F)cc3)c(O)c(O)c12 |  | 3.5 | 30.2 | -1 | 58.5 | 10.3 | -1 | -1 | 
O=c1c2c(O)cccc2oc2cc(NS(=O)(=O)c3ccc(I)cc3)c(O)c(O)c12 |  | 1.9 | 13.5 | 11 | 34.5 | 24.3 | 11 | 11 | 
COc1c(NS(=O)(=O)c2cccc(C#N)c2)cc2oc3cccc(OC)c3c(=O)c2c1O | < 10 | > 20 |  |  |  |  |  |  | 
COc1c(NS(=O)(=O)c2ccc(C(F)(F)F)cc2)cc2oc3cccc(OC)c3c(=O)c2c1O | < 10 | > 20 |  |  |  |  |  |  | 
O=c1c2c(O)cccc2oc2cc(NS(=O)(=O)c3ccc(-c4ccccc4)cc3)c(O)c(O)c12 |  | 1.2 | 44.9 | 8 | > 200 | 12.9 | 8 | 8 | 
COc1c(NS(=O)(=O)c2ccc(I)cc2)cc2oc3cccc(OC)c3c(=O)c2c1O | < 10 | > 20 |  |  |  |  |  |  | 
COc1c(NS(=O)(=O)c2cccc(OC(F)(F)F)c2)cc2oc3cccc(OC)c3c(=O)c2c1O | < 10 | > 20 |  |  |  |  |  |  | 
COc1c(NS(=O)(=O)Cc2ccccc2)cc2oc3cccc(OC)c3c(=O)c2c1O | < 10 | > 20 |  |  |  |  |  |  | 
